Measurements as given in ChEMBL document CHEMBL3608279, “Discovery and Characterization of a Water-Soluble Prodrug of a Dual Inhibitor of Bacterial DNA Gyrase and Topoisomerase IV” (ACS Med Chem Lett, 2015).
Values after ≈ are worked out from the molar mass of the structure shown.

Columns and labels:
Plasma [1] = assay: Prodrug conversion in rat plasma assessed as formation of 1-ethyl-3-[6-fluoro-5-[2-(1-hydroxy-1-methyl-ethyl)pyrimidin-5-yl]-7-[(2R)-tetrahydrofuran-2-yl]-1H-benzimidazol-2-yl]urea at 3 mg/kg, po by LC-MS/MS analysis; format: ADME, organism-based; conditions: in vivo
Procedure, shortened: (§1)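 Prodrug given orally to rat and dog at 3 mg/kg and to monkey at 30 mg/kg. Plasma parent exposure measured, with oral dosing of the parent at the same nominal dose as comparator.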

Plasma [2] = assay: Prodrug conversion in dog plasma assessed as formation of 1-ethyl-3-[6-fluoro-5-[2-(1-hydroxy-1-methyl-ethyl)pyrimidin-5-yl]-7-[(2R)-tetrahydrofuran-2-yl]-1H-benzimidazol-2-yl]urea at 3 mg/kg, po by LC-MS/MS analysis; format: ADME, organism-based, Canis lupus familiaris; conditions: in vivo; procedure, shortened: as §1
Plasma [3] = assay: Prodrug conversion in monkey plasma assessed as formation of 1-ethyl-3-[6-fluoro-5-[2-(1-hydroxy-1-methyl-ethyl)pyrimidin-5-yl]-7-[(2R)-tetrahydrofuran-2-yl]-1H-benzimidazol-2-yl]urea at 30 mg/kg, po by LC-MS/MS analysis; format: ADME, organism-based, Macaca mulatta; conditions: rhesus monkey, in vivo; procedure, shortened: as §1
Liver [4] = assay: Prodrug conversion in rat liver S9 fractions assessed as formation of 1-ethyl-3-[6-fluoro-5-[2-(1-hydroxy-1-methyl-ethyl)pyrimidin-5-yl]-7-[(2R)-tetrahydrofuran-2-yl]-1H-benzimidazol-2-yl]urea by Michaelis-Menten plot analysis; format: ADME, subcellular, Liver S9 fraction
Procedure, shortened: (§2)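 Prodrug incubated across 1 to 1000 μM in liver and intestinal S9 fractions from rat, dog, monkey and human. Formation of the parent compound was followed to characterize conversion kinetics.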

Liver [5] = assay: Prodrug conversion in dog liver S9 fractions assessed as formation of 1-ethyl-3-[6-fluoro-5-[2-(1-hydroxy-1-methyl-ethyl)pyrimidin-5-yl]-7-[(2R)-tetrahydrofuran-2-yl]-1H-benzimidazol-2-yl]urea by Michaelis-Menten plot analysis; format: ADME, subcellular, Canis lupus familiaris, Liver S9 fraction; procedure, shortened: as §2
[6] = Prodrug conversion in monkey liver S9 fractions assessed as formation of 1-ethyl-3-[6-fluoro-5-[2-(1-hydroxy-1-methyl-ethyl)pyrimidin-5-yl]-7-[(2R)-tetrahydrofuran-2-yl]-1H-benzimidazol-2-yl]urea by Michaelis-Menten plot analysis; format: ADME, subcellular, Macaca mulatta, Liver S9 fraction; conditions: rhesus monkey; procedure, shortened: as §2
Liver [7] = assay: Prodrug conversion in human liver S9 fractions assessed as formation of 1-ethyl-3-[6-fluoro-5-[2-(1-hydroxy-1-methyl-ethyl)pyrimidin-5-yl]-7-[(2R)-tetrahydrofuran-2-yl]-1H-benzimidazol-2-yl]urea by Michaelis-Menten plot analysis; format: ADME, subcellular, Liver S9 fraction; procedure, shortened: as §2
Intestine = assay: Prodrug conversion in rat intestine S9 fractions assessed as formation of 1-ethyl-3-[6-fluoro-5-[2-(1-hydroxy-1-methyl-ethyl)pyrimidin-5-yl]-7-[(2R)-tetrahydrofuran-2-yl]-1H-benzimidazol-2-yl]urea by Michaelis-Menten plot analysis; format: ADME, tissue-based; procedure, shortened: as §2
[8] = Prodrug conversion in dog intestine S9 fractions assessed as formation of 1-ethyl-3-[6-fluoro-5-[2-(1-hydroxy-1-methyl-ethyl)pyrimidin-5-yl]-7-[(2R)-tetrahydrofuran-2-yl]-1H-benzimidazol-2-yl]urea by Michaelis-Menten plot analysis; format: ADME, tissue-based, Canis lupus familiaris; procedure, shortened: as §2
[9] = Prodrug conversion in monkey intestine S9 fractions assessed as formation of 1-ethyl-3-[6-fluoro-5-[2-(1-hydroxy-1-methyl-ethyl)pyrimidin-5-yl]-7-[(2R)-tetrahydrofuran-2-yl]-1H-benzimidazol-2-yl]urea by Michaelis-Menten plot analysis; format: ADME, tissue-based, Macaca mulatta; conditions: rhesus monkey; procedure, shortened: as §2
[10] = Prodrug conversion in human intestine S9 fractions assessed as formation of 1-ethyl-3-[6-fluoro-5-[2-(1-hydroxy-1-methyl-ethyl)pyrimidin-5-yl]-7-[(2R)-tetrahydrofuran-2-yl]-1H-benzimidazol-2-yl]urea by Michaelis-Menten plot analysis; format: ADME, tissue-based; procedure, shortened: as §2
Staphylococcus aureus [11] = assay: Antibacterial activity against methicillin-resistant Staphylococcus aureus 509 in po dosed neutropenic CD1 mouse pneumonia model assessed as decrease in bacterial burden in lung administered as bid measured after 24 hrs; format: functional; conditions: for MIC: Staphylococcus aureus, 509, Lung
Procedure, shortened: (§3)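 Neutropenic female CD-1 mice, 6 per group, infected in the lung with the MRSA isolate. Oral dosing began 3 h after challenge at 7.5, 15 and 30 mg/kg BID. Lungs were taken after 24 h of treatment and bacterial burden counted as CFU. Early-control and vehicle-treated groups served as reference. The levofloxacin comparator was given TID subcutaneously.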

Staphylococcus aureus [12] = assay: Antibacterial activity against methicillin/levofloxacin-resistant Staphylococcus aureus 156 in po dosed neutropenic CD1 mouse pneumonia model assessed as decrease in bacterial burden in lung administered as bid measured after 24 hrs; format: functional; conditions: for MIC: Staphylococcus aureus, 156, Lung; procedure, shortened: as §3
Staphylococcus aureus [13] = assay: Antibacterial activity against methicillin/levofloxacin-resistant Staphylococcus aureus 156 in neutropenic CD1 mouse pneumonia model assessed as decrease in bacterial burden in lung at 30 mg/kg, po bid measured after 24 hrs; format: functional; procedure, shortened: as §3
Staphylococcus aureus [14] = assay: Antibacterial activity against methicillin-resistant Staphylococcus aureus 509 in neutropenic CD1 mouse pneumonia model assessed as decrease in bacterial burden in lung at 30 mg/kg, po bid measured after 24 hrs; format: functional; procedure, shortened: as §3
Plasma [15] = assay: Prodrug conversion in dog plasma assessed as formation of 1-ethyl-3-[6-fluoro-5-[2-(1-hydroxy-1-methyl-ethyl)pyrimidin-5-yl]-7-[(2R)-tetrahydrofuran-2-yl]-1H-benzimidazol-2-yl]urea at 1 mg/kg, iv measured at 4 hrs by LC-MS/MS analysis; format: ADME, organism-based, Canis lupus familiaris; conditions: in vivo
Procedure, shortened: (§4)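 Single IV dose, 1 mg/kg nominal, given to rat, dog and monkey. Plasma sampled over time for both prodrug and parent, with the parent exposure expressed as AUC. Dosing the parent itself IV at the same nominal dose served as the comparator.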

Plasma [16] = assay: Prodrug conversion in monkey plasma assessed as formation of 1-ethyl-3-[6-fluoro-5-[2-(1-hydroxy-1-methyl-ethyl)pyrimidin-5-yl]-7-[(2R)-tetrahydrofuran-2-yl]-1H-benzimidazol-2-yl]urea at 1 mg/kg, iv measured at 4 hrs by LC-MS/MS analysis; format: ADME, organism-based, Macaca mulatta; conditions: rhesus monkey, in vivo; procedure, shortened: as §4
[17] = Aqueous solubility of the compound at pH 7; format: physicochemical; conditions: buffer
Staphylococcus aureus [18] = assay: Antibacterial activity against Staphylococcus aureus ATCC 29213; format: functional
Enterococcus faecalis = assay: Antibacterial activity against Enterococcus faecalis ATCC 29212; format: functional
Enterococcus faecium = assay: Antibacterial activity against Enterococcus faecium ATCC 49624; format: functional
Streptococcus pneumoniae = assay: Antibacterial activity against Streptococcus pneumoniae ATCC 10015; format: functional
DNA gyrase = DNA gyrase (Staphylococcus aureus, UniProt P0A0K8+P20831); assay: Inhibition of Staphylococcus aureus DNA gyrase; format: protein-complex assay
Chain of DNA gyrase (P0A0K8 whole entry): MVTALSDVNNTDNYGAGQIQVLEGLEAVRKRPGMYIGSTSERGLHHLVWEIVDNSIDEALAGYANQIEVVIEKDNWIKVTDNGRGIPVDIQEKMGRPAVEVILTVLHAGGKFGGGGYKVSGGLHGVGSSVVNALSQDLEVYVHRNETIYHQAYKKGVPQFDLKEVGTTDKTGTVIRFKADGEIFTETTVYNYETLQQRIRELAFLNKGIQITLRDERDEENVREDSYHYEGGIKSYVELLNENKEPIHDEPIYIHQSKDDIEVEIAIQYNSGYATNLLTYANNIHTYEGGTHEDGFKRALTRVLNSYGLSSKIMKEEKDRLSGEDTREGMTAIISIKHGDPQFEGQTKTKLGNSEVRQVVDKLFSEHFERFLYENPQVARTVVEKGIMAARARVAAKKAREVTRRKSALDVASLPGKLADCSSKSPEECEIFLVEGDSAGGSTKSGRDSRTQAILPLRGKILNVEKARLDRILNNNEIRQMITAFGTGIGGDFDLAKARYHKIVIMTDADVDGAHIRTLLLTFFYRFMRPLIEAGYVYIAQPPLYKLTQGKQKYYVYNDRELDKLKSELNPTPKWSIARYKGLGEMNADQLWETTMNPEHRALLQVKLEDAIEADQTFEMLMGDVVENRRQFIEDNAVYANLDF
Chain of DNA gyrase (P20831 whole entry): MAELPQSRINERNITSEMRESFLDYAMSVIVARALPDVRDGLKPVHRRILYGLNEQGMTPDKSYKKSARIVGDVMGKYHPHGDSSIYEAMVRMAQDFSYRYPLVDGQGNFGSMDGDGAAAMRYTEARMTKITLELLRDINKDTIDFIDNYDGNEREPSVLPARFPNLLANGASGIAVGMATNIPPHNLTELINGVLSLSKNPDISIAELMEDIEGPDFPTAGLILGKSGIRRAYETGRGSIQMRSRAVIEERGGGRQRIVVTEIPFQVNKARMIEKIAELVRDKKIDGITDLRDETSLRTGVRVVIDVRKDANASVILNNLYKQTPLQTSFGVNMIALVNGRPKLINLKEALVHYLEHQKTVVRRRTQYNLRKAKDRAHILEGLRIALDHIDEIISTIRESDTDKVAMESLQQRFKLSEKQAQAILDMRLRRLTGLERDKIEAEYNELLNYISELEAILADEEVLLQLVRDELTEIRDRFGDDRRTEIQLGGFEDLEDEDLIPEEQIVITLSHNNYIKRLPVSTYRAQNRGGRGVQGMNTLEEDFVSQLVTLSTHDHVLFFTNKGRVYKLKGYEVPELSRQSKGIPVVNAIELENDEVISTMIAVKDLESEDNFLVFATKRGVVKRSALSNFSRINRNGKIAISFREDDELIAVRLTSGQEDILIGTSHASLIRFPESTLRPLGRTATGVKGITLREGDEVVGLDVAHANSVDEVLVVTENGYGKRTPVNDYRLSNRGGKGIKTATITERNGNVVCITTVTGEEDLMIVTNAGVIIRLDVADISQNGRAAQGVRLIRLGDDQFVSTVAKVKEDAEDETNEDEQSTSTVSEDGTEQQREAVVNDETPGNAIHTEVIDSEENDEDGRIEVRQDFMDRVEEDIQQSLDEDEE

Topoisomerase IV = Topoisomerase IV (Staphylococcus aureus, UniProt P0C1S7+P0C1U9); assay: Inhibition of Staphylococcus aureus DNA topoisomerase 4; format: protein-complex assay
Chain of Topoisomerase IV (P0C1U9 whole entry): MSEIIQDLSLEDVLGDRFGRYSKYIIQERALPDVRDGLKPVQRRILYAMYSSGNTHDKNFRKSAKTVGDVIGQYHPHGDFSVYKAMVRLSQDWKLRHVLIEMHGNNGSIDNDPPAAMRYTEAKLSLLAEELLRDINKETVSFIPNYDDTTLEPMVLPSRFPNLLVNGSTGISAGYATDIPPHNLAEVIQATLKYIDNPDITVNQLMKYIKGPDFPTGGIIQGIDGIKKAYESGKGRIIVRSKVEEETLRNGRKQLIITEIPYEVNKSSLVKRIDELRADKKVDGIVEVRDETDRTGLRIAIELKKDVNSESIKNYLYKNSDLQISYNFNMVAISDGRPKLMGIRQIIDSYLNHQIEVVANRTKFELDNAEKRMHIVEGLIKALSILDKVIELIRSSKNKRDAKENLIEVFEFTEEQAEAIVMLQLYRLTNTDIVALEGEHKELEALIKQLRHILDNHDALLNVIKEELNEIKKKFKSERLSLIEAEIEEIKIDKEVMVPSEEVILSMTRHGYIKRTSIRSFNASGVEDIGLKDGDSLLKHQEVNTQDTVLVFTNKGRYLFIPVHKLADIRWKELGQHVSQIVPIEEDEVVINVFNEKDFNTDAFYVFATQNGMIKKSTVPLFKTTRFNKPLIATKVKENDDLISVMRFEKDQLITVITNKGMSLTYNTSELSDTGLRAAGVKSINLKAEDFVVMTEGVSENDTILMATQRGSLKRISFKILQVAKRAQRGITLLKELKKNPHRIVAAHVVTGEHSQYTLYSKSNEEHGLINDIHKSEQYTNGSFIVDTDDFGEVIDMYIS
Chain of Topoisomerase IV (P0C1S7 whole entry): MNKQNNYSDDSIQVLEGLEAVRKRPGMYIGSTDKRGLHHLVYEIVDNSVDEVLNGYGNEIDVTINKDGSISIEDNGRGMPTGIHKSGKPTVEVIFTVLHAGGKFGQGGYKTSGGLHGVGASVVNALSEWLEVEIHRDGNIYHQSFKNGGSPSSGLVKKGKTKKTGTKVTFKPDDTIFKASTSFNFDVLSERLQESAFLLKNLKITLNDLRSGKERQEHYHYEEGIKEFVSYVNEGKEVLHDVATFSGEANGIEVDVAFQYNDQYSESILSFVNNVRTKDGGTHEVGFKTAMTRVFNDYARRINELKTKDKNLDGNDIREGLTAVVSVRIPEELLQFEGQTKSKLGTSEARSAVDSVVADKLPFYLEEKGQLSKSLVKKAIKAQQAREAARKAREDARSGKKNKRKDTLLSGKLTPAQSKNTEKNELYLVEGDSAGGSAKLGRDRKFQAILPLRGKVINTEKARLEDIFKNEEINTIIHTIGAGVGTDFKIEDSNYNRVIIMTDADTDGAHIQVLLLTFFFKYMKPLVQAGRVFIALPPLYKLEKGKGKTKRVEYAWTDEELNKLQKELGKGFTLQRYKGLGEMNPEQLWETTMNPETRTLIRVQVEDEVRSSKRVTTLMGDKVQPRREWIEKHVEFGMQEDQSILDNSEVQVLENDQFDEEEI

Plasma [19] = assay: Prodrug conversion in rat plasma assessed as formation of 1-ethyl-3-[6-fluoro-5-[2-(1-hydroxy-1-methyl-ethyl)pyrimidin-5-yl]-7-[(2R)-tetrahydrofuran-2-yl]-1H-benzimidazol-2-yl]urea at 1 mg/kg, iv measured at 4 hrs by LC-MS/MS analysis; format: ADME, organism-based; conditions: in vivo; procedure, shortened: as §4
MDCK [20] = assay: (§5) Apparent permeability across apical to basolateral side in MDCK cells; format: ADME, cell-based, Canis lupus familiaris; conditions: dog
Procedure, shortened: (§6)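 Papp measured in wild-type MDCK cells in both apical-to-basolateral and basolateral-to-apical directions; values expressed in units of 1 × 10–6 cm/sec.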

MDCK [21] = assay: (§7) Apparent permeability across basolateral to apical side in MDCK cells; format: ADME, cell-based, Canis lupus familiaris; conditions: dog; procedure, shortened: as §6
Plasma [22] = assay: Drug uptake in rat plasma at 3 mg/kg, po by LC-MS/MS analysis; format: ADME, organism-based; conditions: in vivo; procedure, shortened: as §1
Plasma [23] = assay: Drug uptake in dog plasma at 3 mg/kg, po by LC-MS/MS analysis; format: ADME, organism-based, Canis lupus familiaris; conditions: in vivo; procedure, shortened: as §1
Plasma [24] = assay: Drug uptake in monkey plasma at 30 mg/kg, po by LC-MS/MS analysis; format: ADME, organism-based, Macaca mulatta; conditions: rhesus monkey, in vivo; procedure, shortened: as §1
Plasma [25] = assay: Drug uptake in dog plasma at 1 mg/kg, iv measured at 4 hrs by LC-MS/MS analysis; format: ADME, organism-based, Canis lupus familiaris; conditions: in vivo; procedure, shortened: as §4
Plasma [26] = assay: Drug uptake in rat plasma at 1 mg/kg, iv measured at 4 hrs by LC-MS/MS analysis; format: ADME, organism-based; conditions: in vivo; procedure, shortened: as §4
Plasma [27] = assay: Drug uptake in monkey plasma at 1 mg/kg, iv measured at 4 hrs by LC-MS/MS analysis; format: ADME, organism-based, Macaca mulatta; conditions: rhesus monkey, in vivo; procedure, shortened: as §4
[28] = as §5; format: ADME, cell-based, Canis lupus familiaris; conditions: dog; procedure, shortened: as §6
[29] = as §7; format: ADME, cell-based, Canis lupus familiaris; conditions: dog; procedure, shortened: as §6

CCNC(=O)Nc1nc2cc(-c3cnc(C(C)(C)OP(=O)(O)O)nc3)c(F)c([C@H]3CCCO3)c2[nH]1
Drug metabolism (Plasma [1]): metabolite_detected | Drug metabolism (Plasma [2]): metabolite_detected | Drug metabolism (Plasma [3]): metabolite_detected | Km (Liver [4]): 49.8 µM | Vmax (Liver [4]): 45.5 pmol/min/mg | Km (Liver [5]): 256 µM | Vmax (Liver [5]): 19.3 pmol/min/mg | Km [6]: 122 µM | Vmax [6]: 25.2 pmol/min/mg | Km (Liver [7]): 137 µM | Vmax (Liver [7]): 45.8 pmol/min/mg | Km (Intestine): 736 µM | Vmax (Intestine): 958 pmol/min/mg | Km [8]: 998 µM | Vmax [8]: 1162 pmol/min/mg | Km [9]: 5180 µM | Vmax [9]: 1974 pmol/min/mg | Vmax [10]: > 1000 pmol/min/mg | Activity (Staphylococcus aureus [11]): Dose-dependent effect | Activity (Staphylococcus aureus [12]): Dose-dependent effect | Activity (Staphylococcus aureus [13]): >3 deltalog10CFU | Activity (Staphylococcus aureus [14]): >3 deltalog10CFU | Drug metabolism (Plasma [15]): metabolite_detected | Drug metabolism (Plasma [16]): metabolite_detected | solubility [17]: 75 mg/mL (≈ 148000 µM) | MIC (Staphylococcus aureus [18]): 8 µg/mL (≈ 15.7 µM) | MIC (Enterococcus faecalis): 1 µg/mL (≈ 1.97 µM) | MIC (Enterococcus faecium): 4 µg/mL (≈ 7.87 µM) | MIC (Streptococcus pneumoniae): 0.25 µg/mL (≈ 0.492 µM) | Ki (DNA gyrase): < 9 nM | Ki (Topoisomerase IV): 30 nM | Drug metabolism (Plasma [19]): metabolite_detected | Papp (MDCK [20]): impermeable | Papp (MDCK [21]): impermeable

C[C@H]1COc2c(N3CCN(C)CC3)c(F)cc3c(=O)c(C(=O)O)cn1c23.C[C@H]1COc2c(N3CCN(C)CC3)c(F)cc3c(=O)c(C(=O)O)cn1c23.O [LEVOFLOXACIN]
MIC (Staphylococcus aureus [11]): 0.25 µg/mL | MIC (Staphylococcus aureus [12]): 8 µg/mL

CCNC(=O)Nc1nc2cc(-c3cnc(C(C)(C)O)nc3)c(F)c([C@H]3CCCO3)c2[nH]1
MIC (Staphylococcus aureus [11]): 0.06 µg/mL (≈ 0.14 µM) | MIC (Staphylococcus aureus [12]): 0.06 µg/mL (≈ 0.14 µM) | Drug uptake (Plasma [22]): Active | Drug uptake (Plasma [23]): Active | Drug uptake (Plasma [24]): Active | Drug uptake (Plasma [25]): Active | Drug uptake (Plasma [26]): Active | Drug uptake (Plasma [27]): Active | MIC (Staphylococcus aureus [18]): 0.016 µg/mL (≈ 0.0373 µM) | MIC (Enterococcus faecalis): 0.016 µg/mL (≈ 0.0373 µM) | MIC (Enterococcus faecium): 0.063 µg/mL (≈ 0.147 µM) | MIC (Streptococcus pneumoniae): ≤ 0.008 µg/mL | Ki (DNA gyrase): < 9 nM | Ki (Topoisomerase IV): 12 nM | Papp A→B [28]: 9.5 ×10⁻⁶ cm/s | Papp B→A [29]: 16.3 ×10⁻⁶ cm/s
